# Laboratory results: PMC8603004 (EFSA Journal, 2021)
# Marks after values point to notes of the source that are not given here.
# Experiments:
# [1] = tested on: Holstein Friesian dairy cows; assay: Tolerance study in dairy cows; type: in vivo; details: for Dry matter intake: 56 days
# [2] = tested on: Salmonella Typhimurium (TA98, TA100, TA1535 and TA1537) and Escherichia coli WP2uvrA; assay: Bacterial reverse mutation assays; type: cell-based; details: up to 5,000 μg/plate, with or without S9‐mix
# [3] = tested on: human peripheral blood lymphocytes; assay: In vitro micronucleus assay; type: cell-based
# [4] = tested on: L5178Y TK +/− mouse lymphoma; assay: L5178Y TK+/− mouse lymphoma assay; type: cell-based; details: up to 1,211 μg/mL, presence and absence of S9‐mix
# [5] = tested on: CByB6F1 Hybrid mice; assay: 28‐day oral gavage study with toxicokinetic evaluation of NOPA; type: in vivo
# [6] = tested on: New Zealand White rabbits; assay: Prenatal developmental toxicity study; details: rabbit, in vivo
# [7] = Eye irritation study
# [8] = Skin sensitisation study
# [9] = tested on: ruminal microorganisms; assay: In vitro ruminal fermentation; details: 3‐NOP added to the feed at different concentrations, three studies
# Summary of the method: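 Rumen fermentation was simulated in a chemostat (RUSITEC) as continuous culture of ruminal microorganisms. Each of three studies included a control without additive and one or more groups with test compound added to the feed at differing concentrations.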
# [10] = tested on: Holstein Friesian dairy cows; assay: Three long‐term studies on enteric methane output; type: in vivo
# [11] = tested on: dairy cows, beef cattle and sheep; details: 100 mg 3‐NOP/kg DMI; cited from earlier work
# [12] = Third in vitro rumen fluid trial; details: 39°C
# [13] = 90.2 mg 3‐NOP/kg feed DM (× 0.8)
# [14] = 106.8 mg 3‐NOP/kg feed DM (× 1)
# [15] = 220.4 mg 3‐NOP/kg feed DM (× 2)
# [16] = males, 700 mg/kg bw per day (control 0/10)
# [17] = study 1 WUR, 54 mg 3‐NOP/kg TMR DM intake
# [18] = study 2 UK, 57 mg 3‐NOP/kg TMR DM intake
# [19] = study 3 PSU, 61 mg 3‐NOP/kg TMR DM intake
compound,measurement,setting,value
"O=[N+]([O-])OCCCO [3‐NOP, propan‐1,3‐diol‐mononitrate]",ALT,[1]; [13],27* U/L
same,Albumin,[1]; [13],36 g/L
same,Amylase,[1]; [13],34 U/L
same,Body weight,[1]; [13],676 kg
same,Body weight change,[1]; [13],43.6 kg
same,Fat yield,[1]; [13],0.81 kg/day
same,Fibrinogen,[1]; [13],0.88 g/L
same,Haematocrit,[1]; [13],28* %
same,Haemoglobin d56,[1]; [13],110 g/L
same,LDH d56,[1]; [13],1249 U/L
same,Mean corpuscular haemoglobin,[1]; [13],16.5* pg
same,Milk yield,[1]; [13],28.7 kg/day
same,Monocytes d5,[1]; [13],4.8e+08 L⁻¹
same,Monocytes d56,[1]; [13],3.1e+08 L⁻¹
same,Ovary absolute size,[1]; [13],31.9 g
same,Ovary relative size,[1]; [13],0.048 g per kg final bw
same,Protein yield,[1]; [13],0.92 kg/day
same,Prothrombin time,[1]; [13],27.3* s
same,Red blood cells,[1]; [13],6.52* ×10^12/L
same,Water consumption,[1]; [13],95.9 kg/day
same,Dry matter intake,[1]; [13],22.9 kg/day
same,ALT,[1]; [14],27* U/L
same,Albumin,[1]; [14],36 g/L
same,Amylase,[1]; [14],34 U/L
same,Body weight,[1]; [14],675 kg
same,Body weight change,[1]; [14],42.2 kg
same,Ca,[1]; [14],2.47* mmol/L
same,Energy corrected milk,[1]; [14],22.7 kg/day
same,Fat yield,[1]; [14],0.74 kg/day
same,Fibrinogen,[1]; [14],0.93 g/L
same,Haematocrit,[1]; [14],28* %
same,Haemoglobin d56,[1]; [14],109 g/L
same,LDH d56,[1]; [14],1245 U/L
same,Milk yield,[1]; [14],27.5 kg/day
same,Monocytes d5,[1]; [14],4.6e+08 L⁻¹
same,Ovary absolute size,[1]; [14],29.7 g
same,Ovary relative size,[1]; [14],0.040 g per kg final bw
same,Protein yield,[1]; [14],0.88 kg/day
same,Red blood cells,[1]; [14],6.39* ×10^12/L
same,Total cholesterol,[1]; [14],4.18* mmol/L
same,Triglycerides,[1]; [14],0.130 mmol/L
same,Water consumption,[1]; [14],94.6 kg/day
same,Dry matter intake,[1]; [14],22.8 kg/day
same,ALT,[1]; [15],24* U/L
same,Albumin,[1]; [15],35* g/L
same,Amylase,[1]; [15],31* U/L
same,Body weight,[1]; [15],670 kg
same,Body weight change,[1]; [15],36.6 kg
same,Ca,[1]; [15],2.40 mmol/L
same,Energy corrected milk,[1]; [15],24.7* kg/day
same,Fat yield,[1]; [15],0.89* kg/day
same,Fibrinogen,[1]; [15],1.00* g/L
same,Haematocrit,[1]; [15],27* %
same,Haemoglobin d56,[1]; [15],103* g/L
same,LDH d56,[1]; [15],1034* U/L
same,Mean corpuscular haemoglobin,[1]; [15],16 pg
same,Milk yield,[1]; [15],27.5 kg/day
same,Monocytes d5,[1]; [15],0.43* ×10^9/L
same,Ovary absolute size,[1]; [15],25.8* g
same,Protein yield,[1]; [15],0.91 kg/day
same,Prothrombin time,[1]; [15],27.0* s
same,Red blood cells,[1]; [15],6.42* ×10^12/L
same,Total cholesterol,[1]; [15],4.18* mmol/L
same,Triglycerides,[1]; [15],0.124* mmol/L
same,Water consumption,[1]; [15],87.0* kg/day
same,Dry matter intake,[1]; [15],21.8* kg/day
same,Number of cows with signs of liver chronic inflammation (out of 8),[1]; 0.8× group (control 2),0
same,Number of cows with signs of liver chronic inflammation (out of 8),[1]; 1× group (control 2),3
same,DM intake less than in the control group,[1]; 2× group,4%
same,Energy corrected milk yield increase compared with the control,[1]; 2× group,7%
same,Number of cows with signs of liver chronic inflammation (out of 8),[1]; 2× group (control 2),5
same,Revertant colonies,[2],No increase in the mean number of revertant colonies
same,Frequency of micronuclei,"[3]; 164, 512 and 1,211 μg/mL, with and without S9‐mix",no increase in the frequency of micronuclei
same,Cytotoxicity,"[3]; up to 1,211 μg/mL",No cytotoxicity
same,Mutation frequencies (MF),[4],No biologically significant increases in MF
same,Reduction in mean overall food consumption,"[5]; 700 mg/kg bw per day, vs control",6%
same,NOAEL,[5]; blood biochemical changes at 300 mg/kg bw per day,100 mg 3‐NOP/kg bw per day
same,Decrease of absolute thymus weight,"[5]; males, 700 mg/kg bw per day",22%
same,Decrease of relative thymus weight,"[5]; males, 700 mg/kg bw per day",23%
same,Incidence of mild inflammation of the eye striated muscle,[5]; [16],4/10
same,Incidence of minimal to mild adrenal cortical vacuolation,[5]; [16],4/10
same,NOAEL for maternal and developmental toxicity,[6],at least 450 mg/kg bw per day
same,Eye irritation potential,[7],eye irritant
same,Skin sensitisation potential,[8],did not show any skin sensitisation potential
same,Methane output in vitro,[9],reduces methane output significantly
same,Final BW,[10]; [17],668 kg
same,Milk fat,[10]; [17],43.4 g/kg
same,Milk protein,[10]; [17],36.3 ^* g/kg
same,TMR DM intake,[10]; [17],18.4 kg/day
same,kg EC milk/day,[10]; [17],25.7 kg EC milk/day
same,kg EC milk/kg DMI,[10]; [17],1.36 ^* kg EC milk/kg DMI
same,kg milk/day,[10]; [17],24.5 kg milk/day
same,g CH4/kg EC milk,"[10]; study 1 WUR, 54 mg 3‐NOP/kg TMR DM intake (control 17.1)",12.9 ^* (18.7) g CH4/kg EC milk
same,g CH4/kg DM intake,"[10]; study 1 WUR, 54 mg 3‐NOP/kg TMR DM intake (control 22.4)",17.7 ^* (25.5) g CH4/kg DM intake
same,g CH4/day,"[10]; study 1 WUR, 54 mg 3‐NOP/kg TMR DM intake, average over 15 weeks (control 423)",332 ^* (480) g CH4/day
same,Final BW,[10]; [18],721 kg
same,Milk fat,[10]; [18],39.9 ^* g/kg
same,Milk protein,[10]; [18],33.4 g/kg
same,TMR DM intake,[10]; [18],22.9 kg/day
same,kg EC milk/day,[10]; [18],35.0 ^* kg EC milk/day
same,kg EC milk/kg DMI,[10]; [18],1.53 kg EC milk/kg DMI
same,kg milk/day,[10]; [18],36.0 kg milk/day
same,g H2/day,"[10]; study 2 UK, 57 mg 3‐NOP/kg TMR DM intake (control 2.6)",10.6 ^* (2.4) g H2/day
same,g CH4/kg EC milk,"[10]; study 2 UK, 57 mg 3‐NOP/kg TMR DM intake (control 12.3)",8.4 ^* (10.1) g CH4/kg EC milk
same,g CH4/kg DM intake,"[10]; study 2 UK, 57 mg 3‐NOP/kg TMR DM intake (control 20.3)",13.5 ^* (16.7) g CH4/kg DM intake
same,g CH4/day,"[10]; study 2 UK, 57 mg 3‐NOP/kg TMR DM intake (control 449)",292 ^* (400) g CH4/day
same,Final BW,[10]; [19],648 kg
same,Milk fat,[10]; [19],40.2 ^* g/kg
same,Milk protein,[10]; [19],31.5 g/kg
same,TMR DM intake,[10]; [19],25.7 kg/day
same,kg EC milk/day,[10]; [19],37.5 kg EC milk/day
same,kg EC milk/kg DMI,[10]; [19],1.47 kg EC milk/kg DMI
same,kg milk/day,[10]; [19],38.2 kg milk/day
same,g H2/day,"[10]; study 3 PSU, 61 mg 3‐NOP/kg TMR DM intake (control 0.5)",2.6 ^* (0.4) g H2/day
same,g CH4/kg EC milk,"[10]; study 3 PSU, 61 mg 3‐NOP/kg TMR DM intake (control 11.2)",8.2 ^* (9.7) g CH4/kg EC milk
same,g CH4/kg DM intake,"[10]; study 3 PSU, 61 mg 3‐NOP/kg TMR DM intake (control 16.7)",12.1 ^* (14.9) g CH4/kg DM intake
same,g CH4/day,"[10]; study 3 PSU, 61 mg 3‐NOP/kg TMR DM intake (control 410)",308 ^* (403) g CH4/day
same,Decrease of CH4,[11],about 20%
same,3‐NOP concentration remaining after 16 h,"[12]; 1 mg/L, anaerobic, n = 6",0.7%
same,3‐NOP concentration remaining after 16 h,"[12]; aerobic control, n = 2",27.9%
